Test [1] deals with T1, Thioredoxin reductase (Homo sapiens, UniProt Q16881+Q9NNW7+Q86VQ6). In words: Inhibition of thioredoxin-1/thioredoxin reductase system. Format: functional. In short, it runs like this:
(§1)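 Insulin reduction by human placental TrxR plus recombinant human Trx-1 (final 1.0 μM TrxR, 0.8 μM Trx-1) in 100 mM HEPES pH 7.2, 5 mM EDTA with 1 mM NADPH and 2.5 mg/mL bovine insulin, 30 min, 37 °C. Stopped with 6 M guanidine-HCl/Tris pH 8.0/10 mM DTNB; A405 read. IC50 from five concentrations (0.1–50 μM).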

The test system of test [2] is MDA-MB-231. Description: Ability to inhibit the growth of MDA-MB-231 cell line. Format: functional, cell-based. Conditions: Homo sapiens. In short, it runs like this:
(§2)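 MCF-7 (ER+, p53 replete) and MDA-MB-231 (ER−, p53 deficient) human breast cancer cells were seeded at 4000/well and left to attach overnight. They were then exposed to compound (0.1–30 μM) or 0.1% DMSO vehicle for 72 h. Medium was changed to serum-free medium with 0.1% MTT, incubated 3 h in the dark, and cell number read at 540 nm.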

In test [3] the test system is MCF7. In words: Ability to inhibit the growth of MCF-7 cell line. Conditions: Homo sapiens. Format: functional, cell-based. The method, boiled down:
as §2

The target in test [4] is T1, Thioredoxin reductase. In words: Inhibition of thioredoxin reductase. Format: protein assay. The method, boiled down:
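Human placental TrxR (final 1.0 μM) in HEPES pH 7.2/EDTA buffer was added to diluted compound. Reaction started with NADPH (final 1 mM) and DTNB (final 10 mM) at 37 °C. A405 for DTNB reduction read every 10 s and initial rates taken. IC50 from five concentrations (0.1–50 μM).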

The nature of test [5]: Compound was tested for its ability to inhibit thioredoxin-1/thioredoxin reductase system. On the set-up: species or system Homo sapiens. The method, boiled down:
as §1

pIC50: −log10 of the molar value.

Among the data in ChEMBL document CHEMBL1133980, “New inhibitors of the thioredoxin-thioredoxin reductase system based on a naphthoquinone spiroketal natural product lead” (Bioorg Med Chem Lett, 2001) are IC50 values, retold here.

Consider `O=C1C=CC2(Oc3cccc4cccc(c34)O2)c2cccc(OCc3ccc(-c4ccc(Br)cc4)o3)c21`, for which the IC50 (usually the concentration at which inhibition is half-maximal) was found to be 10.2 µM in test [1] and 20.1 µM in test [4]. In addition, the pIC50 (in general, the negative decadic logarithm of the IC50, by convention in mol/L) in test [2] was 5.11; in test [3] it was 5.24.

Regarding `O=C1C=CC2(Oc3cccc4cccc(c34)O2)c2cccc(OCc3ccc(-c4cccc(C(F)(F)F)c4)o3)c21`, the concentration for half-maximal inhibition (IC50) is 42.4 µM in test [1] and over 50 µM in test [4]. Moreover, the pIC50 was 5.28 in test [2] and 5.26 in test [3].

In the case of `CC(C)=CCC/C(C)=C/COc1cccc2c1C(=O)C=CC21Oc2cccc3cccc(c23)O1`, the pIC50 is 5.70 in test [2], under 4.30 in test [5] and 5.34 in test [3].

`CC/C=C/CCOc1cccc2c1C(=O)C=CC21Oc2cccc3cccc(c23)O1` had an IC50 in test [1] of over 50 µM. For the same molecule, the pIC50 is 5.04 in test [2] and under 4.52 in test [3].

Turning to `C#CCOc1cccc2c1C(=O)C=CC21Oc2cccc3cccc(c23)O1`, the IC50 in test [1] is 13.4 µM. For the same molecule, the pIC50 in test [2] was 5.33; in test [3] it was 5.37; in test [4], under 4.30.

For `O=C1C=CC2(Oc3cccc4cccc(c34)O2)c2cccc(OCc3ccc(-c4ccccc4C(F)(F)F)o3)c21`, the IC50 in test [1] and in test [4] was over 50 µM throughout. In addition, the results for the pIC50 in test [2] and in test [3] were 5.31 and 5.30, respectively.

As for `O=C1CCCC2=C1C1(Oc3cccc4cccc(c34)O1)C1OC1C2=O` (configuration not stated), in test [1], the IC50 was 12.2 µM. Besides, the pIC50 in test [2] was 4.64; in test [3], 5.34.

In test [1], `CCCCCCOc1cccc2c1C(=O)C=CC21Oc2cccc3cccc(c23)O1` gave a 50% inhibitory concentration (IC50) of over 50 µM. In addition, the pIC50 in test [2] and in test [3] was 4.87 each time.

Take `O=C1[C@@H]2O[C@@H]2C2(Oc3cccc4cccc(c34)O2)[C@]23O[C@]12CCCC3=O`: the IC50 in test [1] was 13.5 µM. Besides, the pIC50 is 5.54 in test [2] and 5.55 in test [3].

With `O=C1C=CC2(Oc3cccc4cccc(c34)O2)c2cccc(OCc3ccoc3)c21`, the results for the IC50 in test [1] and in test [4] were 23.2 µM and over 50 µM, respectively. In addition, the pIC50 in test [2] and in test [3] was 5.70 each time.

For `O=C1C=CC2(Oc3cccc4cccc(c34)O2)c2cccc(OCc3ccc(Cl)cc3)c21`, the 50% inhibitory concentration (IC50) in test [1] and in test [4] was over 50 µM in each case. The pIC50 was 5.10 in test [2] and under 5.00 in test [3].

Turning to `COc1cccc2c1C(=O)C=CC21OCCCO1`, the IC50 in test [1] was determined as 40.2 µM. In addition, the pIC50 was 5.30 in test [2], 5.36 in test [3] and under 4.30 in test [4].

For the molecule `O=C1C=CC2(Oc3cccc4cccc(c34)O2)c2cccc(OCc3ccco3)c21`, the IC50 in test [1] is over 50 µM. Besides, the pIC50 is 5.60 in test [2] and 5.96 in test [3].

For `O=C1C=CC2(Oc3cccc4cccc(c34)O2)C2=C1[C@@H](O)C1C3C=CC(C3)C1[C@H]2O` (some centres not stated), the IC50 in test [1] was 8 µM. The pIC50 in test [2] is 5.68; in test [3], 5.89.

Consider `O=C1C=CC2(Oc3cccc4cccc(c34)O2)c2cccc(OCc3cccnc3)c21`, for which the IC50 in test [1] and in test [4] was over 50 µM in each case. The pIC50 in test [2] was 5.85; in test [3], 5.82.

As to `O=C1C=CC2(Oc3cccc4cccc(c34)O2)C23OC12CCCC3=O` (configuration not stated), the IC50 in test [1] was 44 µM. Besides, the pIC50 in test [2] was 5.47; in test [3], 5.89.

Take `O=C1C=CC2(Oc3cccc4cccc(c34)O2)c2cccc(OCc3ccccn3)c21`: the IC50 is 41.8 µM in test [1] and over 50 µM in test [4]. Besides, the figures for the pIC50 in test [2] and in test [3] were 5.55 and 5.70, respectively.

Regarding `O=C1C=C[C@H](O)[C@@]23O[C@@]12C1(Oc2cccc4cccc(c24)O1)[C@@H]1O[C@@H]1[C@@H]3O`, the IC50 was 4.5 µM in test [1] and 13.5 µM in test [4]. Also, the pIC50 in test [2] is 5.70; in test [3] it was 5.82.

Turning to `O=C1C=CC2(Oc3cccc4cccc(c34)O2)c2cccc(OCc3ccc(Br)cc3)c21`, the IC50 in test [1] and in test [4] was over 50 µM each time. Also, the pIC50 in test [2] is 5.03; in test [3] it was under 5.00.

With `O=C1C=CC2(Oc3cccc4cccc(c34)O2)c2cccc(OCc3ccncc3)c21`, the IC50 in test [1] and in test [4] was over 50 µM each time. Further, the pIC50 in test [2] was 5.14; in test [3] it was 5.10.

Molecule `C/C=C(\C)COc1cccc2c1C(=O)C=CC21Oc2cccc3cccc(c23)O1` registered an IC50 in test [1] of over 50 µM. Moreover, the pIC50 was 5.28 in test [2] and 5.37 in test [3].

In the case of `O=C1C=CC2(Oc3cccc4cccc(c34)O2)c2cccc(OCc3ccc(-c4cccc(Cl)c4)o3)c21`, the IC50 in test [1] and in test [4] was over 50 µM throughout. The pIC50 in test [2] and in test [3] was under 5.00 each time.

As to `O=C1C=CC2(Oc3cccc4cccc(c34)O2)c2cccc(O)c21`, the figures for the IC50 in test [1] and in test [4] were 0.35 µM and 12 µM, respectively. Further, the values for the pIC50 in test [2] and in test [3] were 5.62 and 6.00, respectively.

On to `COc1ccc(COc2cccc3c2C(=O)C=CC32Oc3cccc4cccc(c34)O2)cc1`, for which the IC50 in test [1] and in test [4] was over 50 µM throughout. Further, the results for the pIC50 in test [2] and in test [3] were 5.66 and 6.15, respectively.

In test [1], `O=C1C=CC2(Oc3cccc4cccc(c34)O2)C2=C1CCCC2=O` registered an IC50 of 2.1 µM. The figures for the pIC50 in test [2] and in test [3] were 5.19 and 5.42, respectively.

In the case of `O=C1C=CC2(OCCO2)c2cccc(O)c21`, the results for the IC50 in test [1] and in test [4] were 3.4 µM and 8.8 µM, respectively. Also, the pIC50 is 5.37 in test [2] and 5.38 in test [3].

Take `O=C1C=CC2(Oc3cccc4cccc(c34)O2)c2cccc(OCc3ccc(-c4ccccc4Cl)o3)c21`: the IC50 in test [1] and in test [4] was over 50 µM each time. Besides, the pIC50 in test [2] and in test [3] was under 5.00 in each case.

Regarding `O=C1C=CC2(Oc3cccc4cccc(c34)O2)c2cccc(OC/C=C/c3ccccc3)c21`, in test [1], the IC50 is over 50 µM. Besides, the values for the pIC50 in test [2] and in test [3] were 5.12 and 5.10, respectively.

In test [1], `O=C1[C@@H]2O[C@@H]2C2(Oc3cccc4cccc(c34)O2)[C@@]23O[C@@]12CCCC3=O` displayed an IC50 of over 50 µM. In addition, the values for the pIC50 in test [2] and in test [3] were 5.09 and 5.34, respectively.

Take `C/C=C/COc1cccc2c1C(=O)C=CC21Oc2cccc3cccc(c23)O1`: in test [1], the IC50 was over 50 µM. In addition, the pIC50 in test [2] is 5.54; in test [3] it was 5.89.

For `C=CCOc1cccc2c1C(=O)C=CC21Oc2cccc3cccc(c23)O1`, the figures for the IC50 in test [1] and in test [4] were 23.2 µM and over 50 µM, respectively. Besides, the pIC50 in test [2] was 5.57; in test [3], 5.70.

Molecule `CC(C)=CCOc1cccc2c1C(=O)C=CC21Oc2cccc3cccc(c23)O1` came in with an IC50 in test [1] of over 50 µM. The pIC50 in test [2] was 5.44; in test [3] it was 5.70.

On to `O=C1C=CC2(Oc3cccc4cccc(c34)O2)c2cccc(OCCc3ccccc3)c21`, for which, in test [1], the IC50 is over 50 µM. For the same molecule, the pIC50 in test [2] is 5.34; in test [3], 5.41.

Consider `COc1cccc(COc2cccc3c2C(=O)C=CC32Oc3cccc4cccc(c34)O2)c1`, for which the IC50 in test [1] is over 50 µM. The pIC50 was 5.57 in test [2] and 5.64 in test [3].

`C=C(C)COc1cccc2c1C(=O)C=CC21Oc2cccc3cccc(c23)O1`: the values for the IC50 in test [1] and in test [4] were 4.8 µM and over 50 µM, respectively. In addition, the figures for the pIC50 in test [2] and in test [3] were 5.09 and 5.11, respectively.

Regarding `C/C=C(/C)COc1cccc2c1C(=O)C=CC21Oc2cccc3cccc(c23)O1`, the IC50 in test [1] was over 50 µM. The pIC50 in test [2] was 5.35; in test [3] it was 5.72.
